Source: PubChem
HNF4A DNA FP: change in binding of human HNF4 alpha to DNA; P41235; HNF4a-FITC DNA binding, fluorescence polarization, 1 h; activity change, % at 10 µM; 360,000 tested, 0.3% active; in the data active = activity change above about 30%, passing the limit was not always enough
Rpn11 inh: inhibitors of human proteasome Rpn11; O00487; human 26S proteasome, Ub4-pepOG fluorescence polarization; 20S core pre-blocked with epoxomicin; calls only at 20 µM; 360,000 tested, 0.59% active; AID 588493;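 active = inhibition at 20 µM, scaled to each plate's controls, above about 33%, limit read from the data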
TPT1 inhibitor: blocks Candida albicans tRNA 2'-phosphotransferase; recombinant caTPT1, FP RNA substrate dephosphorylation; inhibition, % at 5 µM; 300,000 tested, 0.81% active;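 active = inhibition above the mean of all tested compounds plus 3 SD, set per screening campaign, cut at about 24% in these data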
CSN deneddyl inh: blocks human CSN-mediated cullin deneddylation; Q92905; Purified CSN, SCF-Nedd8-OG deneddylation, fluorescence polarization; inhibition, % at 12.5 µM; 360,000 tested, 0.38% active; AID 651999;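 active = pattern-corrected inhibition above about 35%, with an unprinted fluorescence ratio check between 0.5 and 1.5, limit read from the data, passing the limit was not always enough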
Target sequence (Q92905 whole entry, looked up, one chain of several): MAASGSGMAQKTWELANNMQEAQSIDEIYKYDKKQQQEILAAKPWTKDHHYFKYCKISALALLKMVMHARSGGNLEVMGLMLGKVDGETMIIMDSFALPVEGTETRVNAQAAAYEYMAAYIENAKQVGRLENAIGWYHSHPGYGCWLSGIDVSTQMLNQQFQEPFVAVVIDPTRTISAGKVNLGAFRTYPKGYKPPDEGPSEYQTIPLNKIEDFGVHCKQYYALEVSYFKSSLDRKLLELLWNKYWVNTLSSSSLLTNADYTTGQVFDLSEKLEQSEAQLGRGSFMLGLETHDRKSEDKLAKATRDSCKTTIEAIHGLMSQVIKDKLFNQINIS
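test system = HEK293T-derived human Csn5 enzyme | amount = 0.24 nM Csn5 enzyme, final concentration | medium = Tris/NaCl/DTT buffer, pH 7.5 | schedule = 90 min reaction at room temperature | signal = FP | evaluation = inhibition of Csn5 cleavage, % | compound dosing = single dose of 12.5 µM compound with 0.25% DMSO | probe or stimulus = 10 nM SCFSkp2-Nedd8OG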
Hits are given with their value. An excerpt weighted towards active compounds, which were near 1.5% of everything screened.

For O=C(N/N=C/c1cccnc1)c1cc2c(ccc3ccccc32)o1 the results were HNF4A DNA FP inactive, Rpn11 inh inactive, TPT1 inhibitor inactive and CSN deneddyl inh 55.
Screening C#CCOCCOCCOCCNc1nc(N2CCN(C(=O)C(Cc3cc4ccccc4[nH]3)n3cc(C(N)C(C)CC)nn3)CC2)nc(N2CCN(C(=O)C(Cc3cc4ccccc4[nH]3)n3cc(C(N)C(C)CC)nn3)CC2)n1 (centres undefined) returned HNF4A DNA FP inactive, Rpn11 inh inactive, TPT1 inhibitor inactive and CSN deneddyl inh 44.
`N#Cc1c(SCC(=O)Nc2ccccc2C(F)(F)F)sc2c(O)cc(=O)[nH]c12` gave HNF4A DNA FP inactive, Rpn11 inh inactive, TPT1 inhibitor inactive and CSN deneddyl inh inactive.
Screening C#CCOCCOCCOCCNc1nc(N2CCN(C(=O)CCCCCCCCCCNC(=O)[C@H](CCCCN)n3cc(C)nn3)CC2)nc(N2CCN(C(=O)CCCCCCCCCCNC(=O)[C@H](CCCN=C(N)N)n3cc(C[C@@H](C)CC)nn3)CC2)n1 returned TPT1 inhibitor inactive.
Screening CCc1ccc(C(=O)/C=C/c2ccc([N+](=O)[O-])o2)cc1 returned HNF4A DNA FP inactive, Rpn11 inh inactive, TPT1 inhibitor inactive and CSN deneddyl inh inactive.
Screening CN(C(=S)NC(=O)c1ccc(Cl)cc1)C1CCCCC1 returned HNF4A DNA FP inactive, Rpn11 inh inactive, TPT1 inhibitor inactive and CSN deneddyl inh inactive.
`O=c1oc2ccccc2c2oc3cc(O)c(O)cc3c12` gave HNF4A DNA FP inactive, Rpn11 inh inactive, TPT1 inhibitor inactive and CSN deneddyl inh inactive.
Screening Cc1noc(/C=C/Nc2ccc(F)cc2F)c1[N+](=O)[O-] returned HNF4A DNA FP inactive, Rpn11 inh inactive, TPT1 inhibitor inactive and CSN deneddyl inh inactive.
Screening CN(Cc1ccccc1)S(=O)(=O)c1ccc(Cl)nc1 returned HNF4A DNA FP inactive, Rpn11 inh inactive, TPT1 inhibitor inactive and CSN deneddyl inh 40.
CCN(CC)CCN(Cc1cc2cc3c(cc2[nH]c1=O)OCO3)C(=S)NCc1ccco1 was read as HNF4A DNA FP inactive, Rpn11 inh inactive, TPT1 inhibitor inactive and CSN deneddyl inh 35.
`CCOC(=O)C1C(c2cc(OC)c(O)c(OC)c2)NC(=S)NC1(O)C(F)(F)F` (centres undefined) gave HNF4A DNA FP inactive, Rpn11 inh inactive, TPT1 inhibitor inactive and CSN deneddyl inh inactive.
Cc1ccc(-c2c(C(=O)Nc3ccccc3C)c(C)[nH]c(=S)c2C#N)o1 was read as HNF4A DNA FP inactive, Rpn11 inh inactive, TPT1 inhibitor inactive and CSN deneddyl inh inactive.
C#CCOCCOCCOCCNc1nc(N2CCN(C(=O)[C@H](CCCCN)n3cc([C@@H](N)C(C)CC)nn3)CC2)nc(N2CCN(C(=O)[C@H](Cc3cc4ccccc4[nH]3)n3cc([C@@H](N)C(C)CC)nn3)CC2)n1 (some centres undefined) was read as HNF4A DNA FP 49, Rpn11 inh inactive and CSN deneddyl inh inactive.
O/C(=C\c1nc2ccccc2[nH]1)c1cccs1 was read as HNF4A DNA FP inactive, Rpn11 inh inactive, TPT1 inhibitor inactive and CSN deneddyl inh inactive.
For CCCN1C(=O)/C(=C\C=C2/C=CN(CC)c3ccccc32)SC1=S the results were HNF4A DNA FP inactive, Rpn11 inh inactive, TPT1 inhibitor inactive and CSN deneddyl inh inactive.
`CCCCN1C(=O)C(=O)NC[C@H]1Cc1cccc2ccccc12` gave HNF4A DNA FP inactive and CSN deneddyl inh 51.
`O=C(CSc1nc2c(cnn2-c2ccccc2)c(=O)[nH]1)c1ccc(Cl)cc1` gave HNF4A DNA FP inactive, Rpn11 inh inactive, TPT1 inhibitor inactive and CSN deneddyl inh 88.
Screening CC(C)[C@H](NC(=O)OC(C)(C)C)c1cc(C(=O)N(C)CCN(C)C)c(N)s1 returned HNF4A DNA FP inactive and CSN deneddyl inh inactive.
Screening CCOC(=O)c1ccc(-n2c(CCC(=O)O)ccc2-c2ccc(F)cc2)cc1 returned HNF4A DNA FP inactive, Rpn11 inh inactive, TPT1 inhibitor inactive and CSN deneddyl inh 42.
Cc1cc(C)c(S(=O)(=O)/N=C2/C=C(SCC(=O)O)C(=O)c3ccccc32)cc1C was read as HNF4A DNA FP 38, Rpn11 inh inactive and CSN deneddyl inh inactive.
For Cc1ccc(OCC(=O)NNC(=O)c2ccc(F)c(S(=O)(=O)N3CCOCC3)c2)cc1C the results were HNF4A DNA FP inactive, Rpn11 inh inactive and CSN deneddyl inh inactive.
Screening C#CCOCCOCCOCCNc1nc(N2CCN(C(=O)CCCCCCCCCCNC(=O)[C@H](CCCCN)n3cc(C[C@@H](C)CC)nn3)CC2)nc(N2CCN(C(=O)CCCCCCCCCCNC(=O)[C@H](CCCN=C(N)N)n3cc(C[C@@H](C)CC)nn3)CC2)n1 returned HNF4A DNA FP inactive, Rpn11 inh active, TPT1 inhibitor inactive and CSN deneddyl inh 137.
For O=C1Cc2ccccc2C(=O)N1 the results were HNF4A DNA FP inactive and CSN deneddyl inh 35.
For O=C(NCCc1ccccc1)c1c[nH]c2ccccc2c1=O the results were HNF4A DNA FP inactive, Rpn11 inh inactive and CSN deneddyl inh inactive.
Screening C#CCOCCOCCOCCNc1nc(N2CCN(C(=O)[C@H](CCCCN)n3cc(CN)nn3)CC2)nc(N2CCN(C(=O)[C@H](CCCCN)n3cc(CN)nn3)CC2)n1 returned HNF4A DNA FP 59, Rpn11 inh inactive and CSN deneddyl inh 39.
Screening NC(=O)N/N=C/c1coc2ccc(O)cc2c1=O returned HNF4A DNA FP inactive, Rpn11 inh inactive, TPT1 inhibitor inactive and CSN deneddyl inh inactive.
